Measurements reported in ChEMBL document CHEMBL4819057, “Discovery of antiproliferative and anti-FAK inhibitory activity of 1,2,4-triazole derivatives containing acetamido carboxylic acid skeleton” (Bioorg Med Chem Lett, 2021).
Activity calls are given as the source filed them. The calls are words filed in the database; no cut-off is given here.

Legend:
[1] = target: c-Jun N-terminal kinase, JNK (Homo sapiens) (UniProt P45983+P53779+P45984); assay: Inhibition of JNK in human HepG2 cells assessed as reduction in JNK phosphorylation by Westernblot analysis; assay type: cell-based
How it was run: (§1)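 HepG2 cells treated, with DMSO as negative control (4 μM stated for p-FAK). Western blot for phospho-FAK, -PI3K, -Akt, -JNK and -STAT3 with GAPDH as loading control. Each phospho band is quantified by densitometry relative to its total protein. Means ± SEM of three experiments, with significance vs DMSO.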

[2] = test system: HepG2; assay: Antiproliferative activity against human HepG2 cells assessed as growth inhibition; assay type: functional, cell-based
[3] = test system: HepG2; assay: Inhibition of PI3K in human HepG2 cells assessed as reduction in PI3K phosphorylation by Westernblot analysis; assay type: cell-based; how it was run: as §1
[4] = test system: Hep 3B2; assay: Antiproliferative activity against human Hep3B cells assessed as growth inhibition; assay type: functional, cell-based
[5] = target: RAC-alpha serine/threonine-protein kinase (Homo sapiens) (UniProt P31749); assay: Inhibition of Akt in human HepG2 cells assessed as reduction in Akt phosphorylation by Westernblot analysis; assay type: cell-based; how it was run: as §1
[6] = target: Signal transducer and activator of transcription 3 (Homo sapiens) (UniProt P40763); assay: Inhibition of STAT3 in human HepG2 cells assessed as reduction in STAT3 phosphorylation by Westernblot analysis; assay type: cell-based; how it was run: as §1
[7] = target: T1, Focal adhesion kinase 1 (Homo sapiens, UniProt Q05397); assay: Inhibition of human FAK phosphorylation in human HepG2 cells at 4 uM by Western blot analysis; assay type: cell-based; how it was run: as §1
Target sequence in this assay (Q05397 2-1052 limits assumed): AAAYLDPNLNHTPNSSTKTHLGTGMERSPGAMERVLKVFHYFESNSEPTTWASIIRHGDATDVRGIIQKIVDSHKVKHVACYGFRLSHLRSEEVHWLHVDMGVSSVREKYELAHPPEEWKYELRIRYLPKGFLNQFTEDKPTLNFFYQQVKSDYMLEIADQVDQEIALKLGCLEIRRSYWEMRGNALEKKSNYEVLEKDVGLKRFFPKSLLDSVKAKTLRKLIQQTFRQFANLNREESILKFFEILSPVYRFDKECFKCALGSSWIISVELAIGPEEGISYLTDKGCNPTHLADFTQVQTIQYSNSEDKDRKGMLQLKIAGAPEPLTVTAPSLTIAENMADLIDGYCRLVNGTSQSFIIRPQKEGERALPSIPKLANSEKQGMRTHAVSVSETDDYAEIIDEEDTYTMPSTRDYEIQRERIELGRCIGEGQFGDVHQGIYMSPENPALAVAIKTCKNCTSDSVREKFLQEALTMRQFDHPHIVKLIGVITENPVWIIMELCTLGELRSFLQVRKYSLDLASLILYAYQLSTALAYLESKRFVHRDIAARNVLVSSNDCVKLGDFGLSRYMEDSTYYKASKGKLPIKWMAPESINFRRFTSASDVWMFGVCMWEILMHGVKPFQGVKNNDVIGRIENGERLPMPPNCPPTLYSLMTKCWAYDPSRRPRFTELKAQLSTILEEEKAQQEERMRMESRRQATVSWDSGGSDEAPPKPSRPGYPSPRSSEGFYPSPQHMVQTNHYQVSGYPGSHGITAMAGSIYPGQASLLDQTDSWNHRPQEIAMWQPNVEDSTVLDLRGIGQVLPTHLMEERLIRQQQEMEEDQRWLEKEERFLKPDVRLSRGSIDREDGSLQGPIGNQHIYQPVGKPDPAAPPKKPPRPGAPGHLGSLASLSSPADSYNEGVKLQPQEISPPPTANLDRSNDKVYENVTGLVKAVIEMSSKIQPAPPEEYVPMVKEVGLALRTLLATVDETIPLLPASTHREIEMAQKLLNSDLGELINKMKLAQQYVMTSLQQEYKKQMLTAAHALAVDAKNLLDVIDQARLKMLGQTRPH

[8] = target: T1, Focal adhesion kinase 1; assay: Inhibition of FAK (unknown origin)
Target sequence in this assay (Q05397 whole entry): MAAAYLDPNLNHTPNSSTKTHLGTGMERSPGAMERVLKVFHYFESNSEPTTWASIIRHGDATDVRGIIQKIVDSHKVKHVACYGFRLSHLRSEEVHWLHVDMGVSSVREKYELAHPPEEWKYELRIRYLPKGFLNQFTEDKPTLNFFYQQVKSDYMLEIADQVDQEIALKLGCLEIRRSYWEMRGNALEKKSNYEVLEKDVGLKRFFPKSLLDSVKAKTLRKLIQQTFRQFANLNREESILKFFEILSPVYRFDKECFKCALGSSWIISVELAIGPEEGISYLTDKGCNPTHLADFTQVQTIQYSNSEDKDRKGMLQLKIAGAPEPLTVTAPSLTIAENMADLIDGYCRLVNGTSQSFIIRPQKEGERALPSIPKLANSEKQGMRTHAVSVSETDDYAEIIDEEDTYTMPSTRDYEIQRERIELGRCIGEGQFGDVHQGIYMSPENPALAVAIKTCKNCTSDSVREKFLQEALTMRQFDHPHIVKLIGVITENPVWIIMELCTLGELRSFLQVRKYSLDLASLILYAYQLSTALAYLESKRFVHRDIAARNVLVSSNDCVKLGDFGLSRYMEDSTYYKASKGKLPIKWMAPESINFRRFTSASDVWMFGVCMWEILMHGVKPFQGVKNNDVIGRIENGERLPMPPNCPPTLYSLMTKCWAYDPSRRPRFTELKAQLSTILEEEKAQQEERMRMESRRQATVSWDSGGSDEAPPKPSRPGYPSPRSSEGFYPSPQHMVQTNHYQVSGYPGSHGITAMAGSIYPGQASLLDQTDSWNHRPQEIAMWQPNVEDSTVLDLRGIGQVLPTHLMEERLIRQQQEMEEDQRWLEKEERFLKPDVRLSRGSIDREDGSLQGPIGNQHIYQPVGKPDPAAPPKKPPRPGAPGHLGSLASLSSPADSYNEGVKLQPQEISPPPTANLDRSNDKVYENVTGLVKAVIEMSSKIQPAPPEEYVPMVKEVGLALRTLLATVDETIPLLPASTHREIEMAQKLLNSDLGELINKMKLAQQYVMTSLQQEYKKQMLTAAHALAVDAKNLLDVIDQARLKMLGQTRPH

[9] = test system: HepG2; assay: Induction of apoptosis in human HepG2 cells assessed as necrotic cells after 24 hrs by Annexin V/propidium iodide staining based assay (reference value: 0.79%); assay type: functional
[10] = test system: HepG2; assay: Induction of apoptosis in human HepG2 cells assessed as early apoptotic cells after 24 hrs by Annexin V/propidium iodide staining based assay (reference value: 0.33%); assay type: functional
[11] = test system: HepG2; assay: Induction of apoptosis in human HepG2 cells assessed as late apoptotic cells after 24 hrs by Annexin V/propidium iodide staining based assay (reference value: 0.09%); assay type: functional
[12] = test system: HepG2; assay: Induction of cell cycle arrest in human HepG2 assessed as accumulation of cells at S phase at 3.78 uM incubated for 24 hrs by Flow cytometric analysis; assay type: functional
[13] = test system: HepG2; assay: Induction of cell cycle arrest in human HepG2 assessed as accumulation of cells at sub G1 phase at 3.78 uM incubated for 24 hrs by Flow cytometric analysis

RAC-alpha serine/threonine-protein kinase (Homo sapiens), sequence (P31749 whole entry): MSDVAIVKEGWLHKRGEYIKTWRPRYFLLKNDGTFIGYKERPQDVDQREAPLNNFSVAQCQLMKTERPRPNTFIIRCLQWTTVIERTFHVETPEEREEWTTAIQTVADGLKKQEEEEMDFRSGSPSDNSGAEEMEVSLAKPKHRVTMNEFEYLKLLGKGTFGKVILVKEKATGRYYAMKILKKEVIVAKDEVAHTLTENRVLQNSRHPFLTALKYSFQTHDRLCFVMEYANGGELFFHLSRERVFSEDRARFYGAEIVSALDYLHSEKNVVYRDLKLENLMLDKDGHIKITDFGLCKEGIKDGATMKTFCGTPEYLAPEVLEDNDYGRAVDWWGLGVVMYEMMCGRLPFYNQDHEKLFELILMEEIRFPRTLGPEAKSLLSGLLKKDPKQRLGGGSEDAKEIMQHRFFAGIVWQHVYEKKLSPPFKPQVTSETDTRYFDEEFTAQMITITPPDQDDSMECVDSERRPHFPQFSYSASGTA
Signal transducer and activator of transcription 3 (Homo sapiens), sequence (P40763 whole entry): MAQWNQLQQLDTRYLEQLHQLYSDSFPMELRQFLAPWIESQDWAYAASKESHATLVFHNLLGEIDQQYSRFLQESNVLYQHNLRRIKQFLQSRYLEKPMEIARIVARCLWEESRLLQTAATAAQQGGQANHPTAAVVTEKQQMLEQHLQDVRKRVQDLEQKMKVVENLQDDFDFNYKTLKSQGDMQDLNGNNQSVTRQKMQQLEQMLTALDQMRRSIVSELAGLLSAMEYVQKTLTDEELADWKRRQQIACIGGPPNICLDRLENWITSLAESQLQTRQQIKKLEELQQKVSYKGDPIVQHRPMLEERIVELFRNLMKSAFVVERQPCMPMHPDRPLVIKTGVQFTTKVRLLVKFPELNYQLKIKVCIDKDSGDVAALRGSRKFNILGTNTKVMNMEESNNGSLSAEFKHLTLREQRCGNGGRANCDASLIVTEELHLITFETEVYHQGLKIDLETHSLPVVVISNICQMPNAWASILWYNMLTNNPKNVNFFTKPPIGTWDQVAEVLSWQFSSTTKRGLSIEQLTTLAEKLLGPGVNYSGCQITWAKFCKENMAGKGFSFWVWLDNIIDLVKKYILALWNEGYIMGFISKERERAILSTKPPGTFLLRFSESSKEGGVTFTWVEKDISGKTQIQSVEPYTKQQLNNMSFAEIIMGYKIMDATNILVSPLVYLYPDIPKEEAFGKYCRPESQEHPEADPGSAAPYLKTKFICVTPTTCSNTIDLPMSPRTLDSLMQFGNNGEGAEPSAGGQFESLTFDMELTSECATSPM

Row | SMILES | inhibition [1] | IC50 [2] [µM] | inhibition [3] | IC50 [4] [µM] | inhibition [5] | inhibition [6] | inhibition [7] | IC50 [8] [µM] | Activity [9] [%] | Activity [10] [%] | Activity [11] [%] | Activity [12] [%] | Activity [13] [%]
1 | C=CCn1c(SCC(=O)Nc2ccc(C(=O)O)cc2)nnc1-c1ccncc1 | Active | 4.72 | Active | 2.88 | Active | Active | Active | 0.0364 |  |  |  |  | 
2 | COc1cccc2c1C(=O)c1c(O)c3c(c(O)c1C2=O)C[C@@](O)(C(=O)CO)C[C@@H]3O[C@H]1C[C@H](N)[C@H](O)[C@H](C)O1 [DOXORUBICIN] |  | 1.99 |  | 7.21 |  |  |  |  |  |  |  |  | 
3 | Cn1c(SCC(=O)Nc2ccc(C(=O)O)cc2)nnc1-c1ccncc1 |  | 8.83 |  | 3.87 |  |  |  |  |  |  |  |  | 
4 | CCn1c(SCC(=O)Nc2ccc(C(=O)O)cc2)nnc1-c1ccncc1 |  | 41 |  | 17.9 |  |  |  |  |  |  |  |  | 
5 | O=C(CSc1nnc(-c2ccncc2)n1-c1ccccc1)Nc1ccc(C(=O)O)cc1 | Active | 3.78 | Active | 4.83 | Active | Active | Active | 0.0181 | 12.59 | 5.31 | 23.71 | 54.11 | 41.61
